Experimental data of several laboratories.
Each line is one published result; the experiments were not run side by side.
RORC: Nuclear receptor ROR-gamma (RORC, Homo sapiens, UniProt P51449)
Toll-like receptor 1/2: Toll-like receptor 1/2 (Homo sapiens, UniProt O60603+Q15399)
Chymotrypsinogen A: Chymotrypsinogen A (Bos taurus, UniProt P00766)

Cc1cc(Nc2cc3ncccc3c(N[C@@H]3C[C@H]4CC[C@@H](C3)N4CCC#N)n2)n[nH]1
Kd (Cyclin-dependent kinase 4, with cyclin D1 (CDK4, Homo sapiens, UniProt P11802); binding, competition with immobilised ligand): 0.15 µM

O=S(=O)(c1cccc(C(F)(F)F)c1)N1CCc2ccc(OCc3c(F)cncc3Cl)cc21
IC50 (RORC; ligand displacement, radioligand): 0.23 µM

CNc1ccc(C(=O)OC)cc1-n1cnc(-c2ccc(C(F)(F)F)cc2)c1
EC50 (Toll-like receptor 1/2; reporter gene, agonist): > 100 µM

CCCC[C@H](NC(=O)[C@H](CCCCN)NC(=O)[C@H](CO)NC(=O)[C@H](CO)NC(=O)OCc1ccccc1)C(=O)N[C@@H](Cc1ccccc1)B(O)O
Ki (Chymotrypsinogen A; enzyme activity, inhibitor, fluorescence): 0.0181 µM

O=S(=O)(c1cccc(C(F)(F)F)c1)N1c2cc(OCc3c(Cl)cncc3Cl)ccc2CC1C(F)(F)F (centres unmarked)
IC50 (RORC; ligand displacement, radioligand): 0.15 µM

CNc1ccc([N+](=O)[O-])cc1-n1cnc(-c2ccc(C(C)(C)C)cc2)c1
EC50 (Toll-like receptor 1/2; reporter gene, agonist): 0.15 µM

Cc1cnc(-c2ccc(-c3ccc(NC(=O)Nc4c(F)cc(F)cc4F)cc3F)c3c2C(=O)NC3)[nH]1
IC50 (Serine/threonine-protein kinase 24 (STK24, Homo sapiens, UniProt Q9Y6E0); enzyme activity, inhibitor): 0.0415 µM

CCCC[C@H](NC(=O)[C@H](CCC(N)=O)NC(=O)[C@H](CO)NC(=O)CCCCCN)C(=O)N[C@@H](CCCBr)B(O)O
Ki (Chymotrypsinogen A; enzyme activity, inhibitor, fluorescence): 0.251 µM

O=C(CCn1cc(CN2CCN(c3cc4c(cc3F)c(=O)c(C(=O)O)cn4C3CC3)CC2)nn1)Nc1ccc(S[C@@H]2O[C@H](CO)[C@H](O)[C@H](O)[C@H]2O)cc1
Ki (PA-I galactophilic lectin (lecA, Pseudomonas aeruginosa, UniProt Q05097); ligand displacement, FP): 4.29 µM

O=S(=O)(c1cccc(C(F)(F)F)c1)N1CCc2ccc(OCc3c(Cl)ccnc3Cl)cc21
IC50 (RORC; ligand displacement, radioligand): 0.078 µM

CNc1ccc([N+](=O)[O-])cc1-n1cnc(-c2ccc(F)cc2)c1
EC50 (Toll-like receptor 1/2; reporter gene, agonist): 2.78 µM

NC(=O)C1=CN([C@@H]2O[C@H](COP(=O)(O)OP(=O)(O)OC[C@H]3O[C@@H](n4cnc5c(N)ncnc54)[C@H](O)[C@@H]3O)[C@@H](O)[C@H]2O)C=CC1
Ki (ADH1 (Saccharomyces cerevisiae, UniProt P00330, H16R); enzyme activity, inhibitor): 12 µM

CNc1ccc(C(F)(F)F)cc1-n1cnc(-c2ccc(C(F)(F)F)cc2)c1
EC50 (Toll-like receptor 1/2; reporter gene, agonist): 0.24 µM

OC[C@@H]1[C@@H](O)[C@H](O)[C@@H](O)[C@@H]2O[C@H]12
IC50 (Beta-glucosidase (GBA2, Homo sapiens, UniProt Q9HCG7); enzyme activity, inhibitor; pH 5.5, lysate): 0.35 µM
